# Tests used:
# [1] = folding enthalpy; higher = less favourable; fluorescence melt of hairpins on a sequencing array, two-state fit; conditions: sodium 0.088 M
# Outline: (§1)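 Folding enthalpy and melting temperature come from bootstrapped two-state fits to Cy3 fluorescence of library hairpins carrying annealed Cy3 and quencher oligos on a sequenced MiSeq flow cell. Imaging was done in 50 mM Na-HEPES pH 8.0, 25 mM NaCl, stepping by 2.5 °C up to 60 °C, and signals were normalised to pre-quench Cy3 and to control constructs. Results of four replicates were combined by inverse variance, and fitted temperatures were raised by 9.35 °C to match UV melts.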
# [2] = melting temperature; fluorescence melt of hairpins on a sequencing array, two-state fit, raised by 9.35 °C to match UV melts; conditions: sodium 0.088 M
# Outline: as §1
sequence,measurement,setting,value
GTTGCCCGAAAGGGTAAC (((.(((....))).))),folding enthalpy,[1],-31.6 kcal/mol
same,Tm,[2],60.9 °C
GTTGCCGAAAGGCGAAC ((((((....))).))),folding enthalpy,[1],-13.8 kcal/mol
same,Tm,[2],50.3 °C
GTTGCCGGAAACGGTGAC ((..(((....)))..)),folding enthalpy,[1],-22.8 kcal/mol
same,Tm,[2],47.8 °C
GTTGCGGGAAACCGTAGC (.(.(((....))).).),folding enthalpy,[1],-24.5 kcal/mol
same,Tm,[2],36.1 °C
GTTGCGGGAAACTGCGAC ((.((.(....).)).)),folding enthalpy,[1],-11 kcal/mol
same,Tm,[2],38 °C
GTTGCTGGAAACAACAAC ((((.((....)).)))),folding enthalpy,[1],-29.2 kcal/mol
same,Tm,[2],38.8 °C
GTTGCTGGAAACAGCAAC (((((((....))))))),folding enthalpy,[1],-62.8 kcal/mol
same,Tm,[2],65.8 °C
GTTGGAGGAAACTCCGAC ((.((((....)))).)),folding enthalpy,[1],-40.7 kcal/mol
same,Tm,[2],52.8 °C
GTTGGAGGAAACTCTAAC (((.(((....))).))),folding enthalpy,[1],-27.1 kcal/mol
same,Tm,[2],39.9 °C
GTTGGCGAAAGCCAGAAC ((((((....)))..))),folding enthalpy,[1],-8.8 kcal/mol
same,Tm,[2],35.1 °C
GTTGGCGAAAGCCCAAC ((((((....))).))),folding enthalpy,[1],-16.3 kcal/mol
same,Tm,[2],50.7 °C
GTTGGCGGAAACGTCAAC ((((.((....)).)))),folding enthalpy,[1],-36.7 kcal/mol
same,Tm,[2],56.8 °C
GTTGGGCGAAAGCCGAAC (((.(((....))).))),folding enthalpy,[1],-19.5 kcal/mol
same,Tm,[2],53.2 °C
GTTGGGGAAACCCAAC ((((((....)))))),folding enthalpy,[1],-36.8 kcal/mol
same,Tm,[2],60 °C
GTTGGGGGAAACCCCAGC (.(((((....))))).),folding enthalpy,[1],-17.3 kcal/mol
same,Tm,[2],49.8 °C
GTTGGTGGAAACATCAGC (.((.((....)).)).),folding enthalpy,[1],-18.8 kcal/mol
same,Tm,[2],31.4 °C
GTTGTACGAAAGTATAAC (((.(((....))).))),folding enthalpy,[1],-26.9 kcal/mol
same,Tm,[2],47.6 °C
GTTGTAGGAAACTACAGC (.(((((....))))).),folding enthalpy,[1],-25.8 kcal/mol
same,Tm,[2],42 °C
GTTGTCCGAAAGGAAAC (((.(((....)))))),folding enthalpy,[1],-20.4 kcal/mol
same,Tm,[2],37.8 °C
GTTGTCGAAAGACAAAC ((((((....))).))),folding enthalpy,[1],-14.2 kcal/mol
same,Tm,[2],48.9 °C
GTTGTCGAAAGACCGAAC ((((((....)))..))),folding enthalpy,[1],-11.3 kcal/mol
same,Tm,[2],28.8 °C
GTTGTCGAAAGACGAAAC ((((((....)))..))),folding enthalpy,[1],-9.08 kcal/mol
same,Tm,[2],29.1 °C
GTTGTCGAAAGACTCAAC ((((((....)))..))),folding enthalpy,[1],-11.7 kcal/mol
same,Tm,[2],27.7 °C
GTTGTCGGAAACGATGAC ((..(((....)))..)),folding enthalpy,[1],-16 kcal/mol
same,Tm,[2],40.4 °C
GTTGTGCCGAAAGGCAAC (((..(((....)))))),folding enthalpy,[1],-19.6 kcal/mol
same,Tm,[2],53 °C
GTTGTGGCGAAAGCCAAC (((..(((....)))))),folding enthalpy,[1],-18.3 kcal/mol
same,Tm,[2],53.7 °C
GTTGTGGGAAACCACAAC (((((((....))))))),folding enthalpy,[1],-46 kcal/mol
same,Tm,[2],63.1 °C
GTTGTGGGAAACCACGAC ((.((((....)))).)),folding enthalpy,[1],-30.8 kcal/mol
same,Tm,[2],52.7 °C
GTTGTGGGAAACCGTAAC (((..((....))..))),folding enthalpy,[1],-13 kcal/mol
same,Tm,[2],29.2 °C
GTTGTTCCGAAAGGAAAC (((..(((....)))))),folding enthalpy,[1],-20.5 kcal/mol
same,Tm,[2],49.1 °C
GTTGTTCGAAAGAATAAC (((.(((....))).))),folding enthalpy,[1],-31.6 kcal/mol
same,Tm,[2],45.6 °C
GTTGTTGAAAAACAAC ((((((....)))))),folding enthalpy,[1],-38.2 kcal/mol
same,Tm,[2],51.9 °C
GTTGTTGCGAAAGCAAAC (((..(((....)))))),folding enthalpy,[1],-21.7 kcal/mol
same,Tm,[2],53.1 °C
GTTGTTGGAAACAACAGC (.(((((....))))).),folding enthalpy,[1],-13.2 kcal/mol
same,Tm,[2],52.8 °C
GTTGTTGGAAACAGCAAC ((((.((....)).)))),folding enthalpy,[1],-16.7 kcal/mol
same,Tm,[2],45.3 °C
GTTGTTGGAAACGACAAC (((((.(....).))))),folding enthalpy,[1],-8.7 kcal/mol
same,Tm,[2],48.4 °C
GTTGTTTCGAAAGAAAAC (((..(((....)))))),folding enthalpy,[1],-32.9 kcal/mol
same,Tm,[2],41.8 °C
GTTTAACGAAAGTTAAC (((.(((....)))))),folding enthalpy,[1],-14.6 kcal/mol
same,Tm,[2],37.1 °C
GTTTACCGAAAGGTGAAC (((.(((....))).))),folding enthalpy,[1],-33 kcal/mol
same,Tm,[2],51.4 °C
GTTTACGAAAGTAAAAAC ((((((....)))..))),folding enthalpy,[1],-12 kcal/mol
same,Tm,[2],29.5 °C
GTTTACGAAAGTAAAAC ((((((....))).))),folding enthalpy,[1],-16.8 kcal/mol
same,Tm,[2],38.4 °C
GTTTACGAAAGTATAAC ((((((....))).))),folding enthalpy,[1],-12.8 kcal/mol
same,Tm,[2],32.4 °C
GTTTAGCCGAAAGGCAAC (((..(((....)))))),folding enthalpy,[1],-8.63 kcal/mol
same,Tm,[2],33.7 °C
GTTTAGCGAAAGCTCAAC (((.(((....))).))),folding enthalpy,[1],-20.6 kcal/mol
same,Tm,[2],41.7 °C
GTTTAGGCGAAAGCCAAC (((..(((....)))))),folding enthalpy,[1],-10.1 kcal/mol
same,Tm,[2],33.3 °C
GTTTATGGAAACATGAAC (((.(((....))).))),folding enthalpy,[1],-31.3 kcal/mol
same,Tm,[2],35.7 °C
GTTTCCACGAAAGTGAAC (((..(((....)))))),folding enthalpy,[1],-8.62 kcal/mol
same,Tm,[2],27.2 °C
GTTTCCGCGAAAGCGAAC (((..(((....)))))),folding enthalpy,[1],-9.18 kcal/mol
same,Tm,[2],23.6 °C
GTTTCCGGAAACGGAAAC (((((((....))))))),folding enthalpy,[1],-46.4 kcal/mol
same,Tm,[2],64.6 °C
GTTTCGCGAAAGCGTAAC (((.(((....))).))),folding enthalpy,[1],-21.9 kcal/mol
same,Tm,[2],48.6 °C
GTTTCGGAAACGAAAC ((((((....)))))),folding enthalpy,[1],-35.9 kcal/mol
same,Tm,[2],56.9 °C
GTTTCTGGAAACAGGAAC (((.(((....))).))),folding enthalpy,[1],-30.4 kcal/mol
same,Tm,[2],43.6 °C
GTTTGACCGAAAGGTAAC (((..(((....)))))),folding enthalpy,[1],-11.6 kcal/mol
same,Tm,[2],32.4 °C
GTTTGAGAAATCAAAC ((((((....)))))),folding enthalpy,[1],-27.6 kcal/mol
same,Tm,[2],47 °C
GTTTGAGGAAACTCAAGC (.(((((....))))).),folding enthalpy,[1],-25.1 kcal/mol
same,Tm,[2],40.5 °C
GTTTGAGGAAACTCGAAC (((.(((....))).))),folding enthalpy,[1],-31.7 kcal/mol
same,Tm,[2],45.6 °C
GTTTGCCGAAAGGCAAC (((.(((....)))))),folding enthalpy,[1],-10.7 kcal/mol
same,Tm,[2],50.4 °C
GTTTGCCGAAAGGCGAAC (((.(((....))).))),folding enthalpy,[1],-28.3 kcal/mol
same,Tm,[2],61.9 °C
GTTTGCGAAAGCAACAAC ((((((....)))..))),folding enthalpy,[1],-9.1 kcal/mol
same,Tm,[2],33.7 °C
GTTTGCGAAAGCACAAAC ((((((....)))..))),folding enthalpy,[1],-12.3 kcal/mol
same,Tm,[2],31.6 °C
GTTTGCGAAAGCATGAAC ((((((....)))..))),folding enthalpy,[1],-8.14 kcal/mol
same,Tm,[2],26.4 °C
GTTTGGCGAAAGCCAAC (((.(((....)))))),folding enthalpy,[1],-11.1 kcal/mol
same,Tm,[2],48.7 °C
GTTTGGCGAAAGCCTAAC (((.(((....))).))),folding enthalpy,[1],-21.8 kcal/mol
same,Tm,[2],51 °C
GTTTGGGCGAAAGCCAAC (((..(((....)))))),folding enthalpy,[1],-10.8 kcal/mol
same,Tm,[2],36.1 °C
GTTTGTCGAAAGACAAC (((.(((....)))))),folding enthalpy,[1],-14.3 kcal/mol
same,Tm,[2],47.5 °C
GTTTGTCGAAAGACCAAC (((.(((....))).))),folding enthalpy,[1],-26.1 kcal/mol
same,Tm,[2],37.9 °C
GTTTGTCGAAAGACTAAC (((.(((....))).))),folding enthalpy,[1],-23.9 kcal/mol
same,Tm,[2],45.8 °C
GTTTGTGGAAACGTAAAC ((((..(....)..)))),folding enthalpy,[1],-13.6 kcal/mol
same,Tm,[2],29.1 °C
GTTTTACGAAAGTACAAC (((.(((....))).))),folding enthalpy,[1],-25.8 kcal/mol
same,Tm,[2],35.5 °C
GTTTTAGGAAACTAAAAC (((((((....))))))),folding enthalpy,[1],-41.9 kcal/mol
same,Tm,[2],48.4 °C
GTTTTAGGAAACTAGAAC (((.(((....))).))),folding enthalpy,[1],-11.5 kcal/mol
same,Tm,[2],27.9 °C
GTTTTAGGAAACTGAAAC ((((.((....)).)))),folding enthalpy,[1],-22.1 kcal/mol
same,Tm,[2],35.2 °C
GTTTTCGAAAGAAAAC ((((((....)))))),folding enthalpy,[1],-29.2 kcal/mol
same,Tm,[2],57.4 °C
GTTTTCGGAAACGAAGAC ((.((((....)))).)),folding enthalpy,[1],-28.8 kcal/mol
same,Tm,[2],42.5 °C
GTTTTCTCGAAAGAGAAC (((..(((....)))))),folding enthalpy,[1],-15.3 kcal/mol
same,Tm,[2],34.7 °C
GTTTTGCGAAAGCATAAC (((.(((....))).))),folding enthalpy,[1],-25.4 kcal/mol
same,Tm,[2],45.3 °C
GTTTTGGCGAAAGCCAAC (((..(((....)))))),folding enthalpy,[1],-8.06 kcal/mol
same,Tm,[2],38.6 °C
GTTTTGGGAAACCGAAAC ((((.((....)).)))),folding enthalpy,[1],-38.3 kcal/mol
same,Tm,[2],45.7 °C
GTTTTGGGAAACTGAAAC ((((..(....)..)))),folding enthalpy,[1],-12.2 kcal/mol
same,Tm,[2],31.4 °C
GTTTTTCGAAAGAATAAC (((.(((....))).))),folding enthalpy,[1],-28.1 kcal/mol
same,Tm,[2],34.7 °C
GTTTTTGGAAACAGAAAC ((((.((....)).)))),folding enthalpy,[1],-28.1 kcal/mol
same,Tm,[2],32.7 °C
TAAACGAAAGTTTA (((((....))))),folding enthalpy,[1],-15.4 kcal/mol
same,Tm,[2],41.5 °C
TACCTGAAAAGGTA (((((....))))),folding enthalpy,[1],-14.8 kcal/mol
same,Tm,[2],41.3 °C
TACGAGAAATCGTA (((((....))))),folding enthalpy,[1],-14.9 kcal/mol
same,Tm,[2],37.5 °C
TACTCGAAAGAGTA (((((....))))),folding enthalpy,[1],-18.1 kcal/mol
same,Tm,[2],47.1 °C
TAGCAGAAATGCTA (((((....))))),folding enthalpy,[1],-14 kcal/mol
same,Tm,[2],38.1 °C
TAGCGGAAACGCTA (((((....))))),folding enthalpy,[1],-15.9 kcal/mol
same,Tm,[2],54.3 °C
TAGGGGAAACCCTA (((((....))))),folding enthalpy,[1],-15.3 kcal/mol
same,Tm,[2],40.2 °C
TATCTGAAAAGATA (((((....))))),folding enthalpy,[1],-11.5 kcal/mol
same,Tm,[2],29.8 °C
TATGTGAAAACATA (((((....))))),folding enthalpy,[1],-12.4 kcal/mol
same,Tm,[2],35.3 °C
TATTGGAAACAATA (((((....))))),folding enthalpy,[1],-5.94 kcal/mol
same,Tm,[2],25.5 °C
TCAAGGAAACTTGA (((((....))))),folding enthalpy,[1],-8.95 kcal/mol
same,Tm,[2],32 °C
